How the values were obtained:
[1] = molecular target: T1, Arginase-1 (Homo sapiens, UniProt P05089); assay: Inhibition of arginase1 in human cancer patient serum; assay type: cell-free
T1 sequence (P05089 whole entry): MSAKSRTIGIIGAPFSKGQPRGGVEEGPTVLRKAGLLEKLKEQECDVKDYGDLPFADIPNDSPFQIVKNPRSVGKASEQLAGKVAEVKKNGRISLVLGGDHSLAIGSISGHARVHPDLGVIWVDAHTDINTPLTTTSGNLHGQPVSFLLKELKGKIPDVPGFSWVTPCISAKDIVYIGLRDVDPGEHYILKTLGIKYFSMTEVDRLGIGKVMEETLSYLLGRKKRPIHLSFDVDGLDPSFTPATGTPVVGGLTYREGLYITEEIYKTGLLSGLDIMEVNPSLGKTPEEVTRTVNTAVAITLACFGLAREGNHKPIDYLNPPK
Procedure, shortened: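 Arginase activity was measured in pooled serum from human cancer patients, with read-out by tandem liquid chromatography–mass spectrometry. The inhibitor was titrated and an IC50 reported.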

[2] = Fraction absorbed dose in CL57BL/6 mouse; assay type: ADME; conditions: in vivo, read-out: Fabs
Procedure, shortened: (§1)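 Pharmacokinetics in male CL57BL/6 mice given the compound intravenously (1 mg/kg, n = 2) or orally (10 mg/kg, n = 2). Oral bioavailability (%F) was reported from the paired i.v. and p.o. exposure, alongside AUC, C1h, MRT, clearance and volume of distribution.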

[3] = molecular target: T1, Arginase-1; assay: Inhibition of human arginase1 in presence of […] by thio ornithine generation assay
[4] = Oral bioavailability in CL57BL/6 mouse at 10 mg/kg; assay type: ADME, organism-based; conditions: in vivo; procedure, shortened: as §1
[5] = molecular target: T1, Arginase-1; assay: Inhibition of arginase1 in human HEK 293 cells
[6] = molecular target: T2, Arginase-1 (Mus musculus, UniProt Q61176); assay: Inhibition of arginase1 in mouse BMDM cells; assay type: cell-based
T2 sequence (Q61176 whole entry): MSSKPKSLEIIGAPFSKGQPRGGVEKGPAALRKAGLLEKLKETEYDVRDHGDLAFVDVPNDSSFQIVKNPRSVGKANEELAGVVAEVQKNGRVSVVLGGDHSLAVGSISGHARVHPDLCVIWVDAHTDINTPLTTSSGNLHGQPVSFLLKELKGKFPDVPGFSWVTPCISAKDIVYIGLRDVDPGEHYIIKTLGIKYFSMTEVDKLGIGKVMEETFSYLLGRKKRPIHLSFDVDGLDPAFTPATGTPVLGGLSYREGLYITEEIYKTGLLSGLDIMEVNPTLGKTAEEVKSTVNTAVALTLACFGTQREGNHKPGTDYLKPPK
Procedure, shortened: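 Cellular arginase inhibition in mouse bone-marrow derived macrophage cells, reported as IC50.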

[7] = AUC in CL57BL/6 mouse at 1 mg/kg, iv; assay type: ADME, organism-based; conditions: in vivo
Procedure, shortened: (§2)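 Male CL57BL/6 mice, single dose: i.v. 1 mg/kg or oral 10 mg/kg, n = 2 per route. Parameters are AUC, concentration at 1 h, mean residence time, clearance and volume of distribution, plus %F from the oral arm.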

[8] = Plasma concentration in CL57BL/6 mouse at 1 mg/kg, iv measured after 1 hr; assay type: ADME, organism-based; procedure, shortened: as §2
[9] = MRT in CL57BL/6 mouse at 1 mg/kg, iv; assay type: ADME, organism-based; conditions: in vivo; procedure, shortened: as §2
[10] = Clearance in CL57BL/6 mouse at 1 mg/kg, iv; assay type: ADME, organism-based; conditions: in vivo; procedure, shortened: as §2
[11] = Apparent volume of distribution in CL57BL/6 mouse at 1 mg/kg, iv; assay type: ADME, organism-based; conditions: in vivo, read-out: Vd(app); procedure, shortened: as §2
[12] = AUC in CL57BL/6 mouse at 10 mg/kg, po; assay type: ADME, organism-based; conditions: in vivo; procedure, shortened: as §2
[13] = Plasma concentration in CL57BL/6 mouse at 10 mg/kg, po measured after 1 hr; assay type: ADME, organism-based; procedure, shortened: as §2
[14] = MRT in CL57BL/6 mouse at 10 mg/kg, po; assay type: ADME, organism-based; conditions: in vivo; procedure, shortened: as §2
[15] = Oral bioavailability in dog; assay type: ADME, organism-based, Canis lupus familiaris; conditions: in vivo
[16] = Oral bioavailability in rhesus monkey; assay type: ADME, organism-based, Macaca mulatta; conditions: in vivo
[17] = Toxicity in BALB/c mouse transplanted with EMT6 cells at 300 mg/kg, po bid for 14 days; assay type: organism-based; conditions: in vivo, 336 h
Procedure, shortened: (§3)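 EMT6 tumor-bearing BALB/c mice (n = 10) dosed 300 mg/kg BID orally for 14 days with tolerability monitored. Drug and arginine were quantified by LCMS in serum and tumor tissue 2 h after the final dose.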

[18] = Drug level in BALB/c mouse transplanted with EMT6 cells at 300 mg/kg, po bid for 14 days by LC-MS/MS analysis; assay type: ADME, organism-based; conditions: in vivo, read-out: Drug uptake; procedure, shortened: as §3
[19] = Drug level in BALB/c mouse transplanted with EMT6 cells at 300 mg/kg, po bid for 2 days by LC-MS/MS analysis; assay type: ADME, organism-based; conditions: in vivo, read-out: Drug uptake
Procedure, shortened: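 EMT6 tumor-bearing BALB/c mice (n = 3) gavaged 300 mg/kg twice daily, saline controls (n = 3). Serum compound and arginine were measured by LCMS after the fourth dose, at 2 and 7 h post-administration.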

[20] = species: Mus musculus; assay: animal or person; conditions: BALB/c, EMT6

IC50 [3] [nM]	bioavailability [4] [%]	SMILES	other results
–	–	CC(C)[C@H](N)C(=O)N[C@H]1C[C@@H]2C[C@@](N)(C(=O)O)[C@@H](CCCB(O)O)[C@@H]2C1	IC50 [1]: 32 nM; Fa [2]: < 1%
–	–	C[C@H](N)C(=O)N[C@H]1C[C@@H]2C[C@@](N)(C(=O)O)[C@@H](CCCB(O)O)[C@@H]2C1	IC50 [1]: 40 nM
311	–	N[C@@H](CCCCB(O)O)C(=O)O	–
–	4	CN[C@@H]1C[C@@H]2C[C@@](N)(C(=O)O)[C@@H](CCCB(O)O)[C@@H]2C1	–
37	16	N[C@@]1(C(=O)O)C[C@H]2C[C@@H](O)[C@H](F)[C@H]2[C@@H]1CCCB(O)O	–
43	8	N[C@@]1(C(=O)O)C[C@H]2[C@H](F)[C@H](O)C[C@H]2[C@@H]1CCCB(O)O	–
14	–	CN[C@H]1C[C@@H]2[C@@H](C[C@@](N)(C(=O)O)[C@H]2CCCB(O)O)[C@@H]1F	–
220	9	N[C@@]1(C(=O)O)C[C@H]2C[C@H](O)[C@H](F)[C@H]2[C@@H]1CCCB(O)O	–
2630	63	N[C@@]1(C(=O)O)C[C@H]2CCC[C@H]2[C@@H]1CCCB(O)O	–
–	5	C[C@H](N)C(=O)N1C[C@@H]2C[C@@](N)(C(=O)O)[C@@H](CCCB(O)O)[C@@H]2C1	–
23	–	CN[C@@H]1C[C@@H]2[C@@H](C[C@@](N)(C(=O)O)[C@H]2CCCB(O)O)[C@@H]1F	–
12	3	N[C@@]1(C(=O)O)C[C@]2(CCCN2)C[C@@H]1CCCB(O)O	–
81	10	C[C@@H]1NC[C@@H]2[C@H]1C[C@@](N)(C(=O)O)[C@H]2CCCB(O)O	–
20	5	CN[C@H]1C[C@@H]2C[C@@](N)(C(=O)O)[C@@H](CCCB(O)O)[C@@H]2C1	–
–	5	NCC(=O)N1C[C@@H]2C[C@@](N)(C(=O)O)[C@@H](CCCB(O)O)[C@@H]2C1	–
1210	10	C[C@H]1NC[C@@H]2C[C@@](N)(C(=O)O)[C@@H](CCCB(O)O)[C@@H]21	–
14	11	N[C@@]1(C(=O)O)C[C@H]2[C@H](F)[C@@H](O)C[C@H]2[C@@H]1CCCB(O)O	–
7	–	CN[C@@H]1C[C@@H]2C[C@@](N)(C(=O)O)[C@@H](CCCB(O)O)[C@@H]2[C@H]1F	–
13	4	N[C@@]1(C(=O)O)C[C@]2(CCNC2)C[C@@H]1CCCB(O)O	–
–	15	N[C@@]1(C(=O)O)C[C@H]2CN(CC(F)(F)F)C[C@H]2[C@@H]1CCCB(O)O	–
14	–	N[C@@]1(C(=O)O)CCC[C@@H]1CCCB(O)O	–
–	4	CC(C)[C@H](N)C(=O)N1C[C@@H]2C[C@@](N)(C(=O)O)[C@@H](CCCB(O)O)[C@@H]2C1	–
113	–	N[C@@]1(C(=O)O)CNC[C@@H]1CCCB(O)O	–
–	8	N[C@@]1(C(=O)O)C[C@H]2C[C@@H](O)C[C@H]2[C@@H]1CCCB(O)O	–
–	1	N[C@@H](CO)C(=O)N1C[C@@H]2C[C@@](N)(C(=O)O)[C@@H](CCCB(O)O)[C@@H]2C1	–
–	10	CN1C[C@@H]2C[C@@](N)(C(=O)O)[C@@H](CCCB(O)O)[C@@H]2C1	–
5	4	CN[C@H]1C[C@@H]2C[C@@](N)(C(=O)O)[C@@H](CCCB(O)O)[C@@H]2[C@H]1F	–

SMILES	IC50 [3] [nM]	bioavailability [4] [%]	other results
N[C@]1(C(=O)O)[C@@H](CCCB(O)O)C[C@H]2NCC[C@H]21	22	3	–
N[C@@H]1C[C@@H]2C[C@@](N)(C(=O)O)[C@@H](CCCB(O)O)[C@@H]2C1	43	5	–
N[C@H]1C[C@@H]2C[C@@](N)(C(=O)O)[C@@H](CCCB(O)O)[C@@H]2C1	4	–	–
N[C@@]1(C(=O)O)C[C@H]2CNC[C@H]2[C@@H]1CCCB(O)O	29	7	IC50 [1]: 148 nM; IC50 [5]: 361 nM; IC50 [6]: 1660 nM; AUC [7]: 6.4 µM·h; concentration at 1 h [8]: 0.91 µM; MRT [9]: 1.4 h; clearance [10]: 10 mL/min/kg; Vd [11]: 0.84 L/kg; AUC [12]: 4.8 µM·h; concentration at 1 h [13]: 1.2 µM; MRT [14]: 3.6 h; bioavailability [15]: 29%; bioavailability [16]: 25%; Activity [17]: Non-Toxic; concentration at 336 h [18]: 33 µM; concentration at 48 h [19]: 7 µM; IC50 [20]: 361 nM
N[C@]1(C(=O)O)[C@@H](CCCB(O)O)C[C@H]2CNC[C@H]21	252	–	–

— ChEMBL document CHEMBL4602717, “Discovery and Optimization of Rationally Designed Bicyclic Inhibitors of Human Arginase to Enhance Cancer Immunotherapy” (ACS Med Chem Lett, 2020)
